Data as given in PMC2826548 (Journal of structural biology, 2009).
Like-named read-outs stand apart in the source and are kept apart here.

Legend:
[1] = target: Human K2Pg(C4G/E56D/L72Y), isolated kringle 2 domain of human plasminogen (human); test: SPR
[2] = target: Human K2Pg(C4G/E56D/L72Y), isolated kringle 2 domain of human plasminogen (human); test: AUC
[3] = target: Human K2Pg(C4G/E56D/L72Y), isolated kringle 2 domain of human plasminogen (human)
[4] = system: other isolated Pg kringle domains; conditions: cited from earlier work
[5] = CD α-helix content of VEK-30 peptides in absence of K2Pg; assay type: physicochemical; conditions: 222 nm, 30 μM peptide, 100 mM sodium phosphate, pH 7.4, room temperature
In short: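 Recombinant peptides (His6-GB1 fusion expressed in E. coli BL21(DE3), thrombin-cleaved, GS N-terminal remnant; variants by site-directed mutagenesis; integrity checked by MALDI-TOF). Spectra recorded 200–250 nm in a 1 mm quartz cell without K2Pg. Concentration set by A280. Helix fraction derived from mean residue ellipticity at 222 nm as f_α = (−[θ]222 − 2340)/30,300.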

[6] = target: T1, K2Pg (Homo sapiens, UniProt P00747, C188G/E240D/L256Y); test: SPR binding of VEK-30 variants to immobilized K2Pg
T1 sequence (P00747 184-262 C188G/E240D/L256Y): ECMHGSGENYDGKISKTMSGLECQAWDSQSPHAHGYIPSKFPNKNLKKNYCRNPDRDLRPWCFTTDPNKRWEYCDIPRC
In short: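 Recombinant peptide analytes (GB1-fusion, thrombin-cleaved, GS N-terminal remnant) were run at 25 °C. K2Pg at 100 μg/ml in 0.1 M NaOAc pH 4.0 was amine-coupled (NHS/EDC, ethanolamine block). A K2Pg-free reference cell was subtracted. KD = kd/ka.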

[7] = target: T1, K2Pg; conditions: variant kringle vs K2Pg parent; ref [5]; cited from earlier work
[8] = Sedimentation equilibrium analytical ultracentrifugation; assay type: physicochemical; conditions: sedimentation equilibrium (and NMR correlation time)

Row | Substance | Kd [1] [nM] | koff [1] [s⁻¹] | kon [1] [M⁻¹ s⁻¹] | also measured
1 | VEK-30[D7N] (peptide) | 1940 | 0.0704 | 36200 | 
2 | VEK-30, 30-amino acid residue internal peptide from the streptococcal M-like plasminogen binding protein PAM | 65 | 0.0293 | 454000 | stoichiometry N (VEK-30 per K2Pg) [1]: 1; stoichiometry N (VEK-30 per K2Pg) [2]: 1; Kd [3]: 40 nM
3 | VEK-30[D7A/E9A] (peptide) | 371 | 0.0967 | 261000 | 
4 | VEK-30[D7N/E9Q] (peptide) | 1710 | 0.086 | 50400 | 
5 | H-GSVEKLTADAELQRLKNERHEEAELERLKSEY-OH [VEK-30] |  |  |  | specificity of binding to Pg for the kringle 2 domain ([4]; background statement in Introduction, no reference printed in that sentence): highly specific; affinity for the other isolated Pg kringle domains ([4]; ref [5],[33]): no measurable affinity; Apo-helicity (% α-helix in absence of K2Pg) [5]: 34%; koff ([6]; pH 7.4, read-out: koff (dissociation rate constant)): 0.0293 s⁻¹; kon ([6]; pH 7.4, read-out: kon (association rate constant)): 454000 M⁻¹ s⁻¹; affinity enhancement of K2Pg(C4G/E56D/L72Y) compared with K2Pg parent [7]: approximately 15 fold; association state in solution [8]: monomeric form
6 | VEK-30[D7A] (peptide) | 446 | 0.0561 | 126000 | 
